Tests used:
Assay type in all cases: functional
CCRF-CEM = assay: Growth inhibition of human CCRF-CEM cells at 10 uM after 48 hrs by coulter counter method; details: read-out: GI
In short: (§1)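 Single high-dose NCI 60-cell-line panel screen across nine tumor subpanels. Test solutions (0.2 mL) were added in duplicate to wells holding 1.8 mL of culture at 6 × 10⁴ cells/mL. Controls got PBS and DMSO at identical dilutions. Incubation was 48 h at 37 °C in humidified 5% CO₂. Cells were diluted 10-fold in saline, Coulter-counted and dilution-corrected. Results were expressed as percent growth inhibition versus control.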

HL-60(TB) = assay: Growth inhibition of human HL-60(TB) cells at 10 uM after 48 hrs by coulter counter method; details: HL-60, 48 h, read-out: GI
In short: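 Part of the NCI 60-cell-line single-high-dose panel. Cells were seeded at 6 × 10⁴ cells/mL with test solution in duplicate wells, alongside PBS/DMSO controls at identical dilutions. Plates were held 48 h at 37 °C in a humidified 5% CO₂ incubator. Cells were then diluted 10-fold in saline and counted by Coulter counter, with counts corrected for dilution. Results are percent growth of treated cells, reported as GI %.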

K562 = assay: Growth inhibition of human K562 cells at 10 uM after 48 hrs by coulter counter method; details: K562, 48 h, read-out: GI; in short: as §1
MOLT-4 = assay: Growth inhibition of human MOLT4 cells at 10 uM after 48 hrs by coulter counter method; details: MOLT-4, 48 h, read-out: GI; in short: as §1
SR = assay: Growth inhibition of human SR cells at 10 uM after 48 hrs by coulter counter method; details: read-out: GI; in short: as §1
A549 = assay: Growth inhibition of human A549 cells at 10 uM after 48 hrs by coulter counter method; details: A549, 48 h, read-out: GI; in short: as §1
HOP-92 = assay: Growth inhibition of human HOP92 cells at 10 uM after 48 hrs by coulter counter method; details: HOP-92, 48 h, read-out: GI; in short: as §1
NCI-H226 = assay: Growth inhibition of human NCI-H226 cells at 10 uM after 48 hrs by coulter counter method; details: NCI-H226, 48 h, read-out: GI; in short: as §1
NCI-H23 = assay: Growth inhibition of human NCI-H23 cells at 10 uM after 48 hrs by coulter counter method; details: NCI-H23, 48 h, read-out: GI; in short: as §1
NCI-H522 = assay: Growth inhibition of human NCI-H522 cells at 10 uM after 48 hrs by coulter counter method; details: NCI-H522, 48 h, read-out: GI; in short: as §1
COLO 205 = assay: Growth inhibition of human COLO205 cells at 10 uM after 48 hrs by coulter counter method; details: COLO 205, 48 h, read-out: GI; in short: as §1
HCT-116 = assay: Growth inhibition of human HCT116 cells at 10 uM after 48 hrs by coulter counter method; details: HCT-116, 48 h, read-out: GI; in short: as §1
KM12 = assay: Growth inhibition of human KM12 cells at 10 uM after 48 hrs by coulter counter method; details: KM12, 48 h, read-out: GI; in short: as §1
SF-268 = assay: Growth inhibition of human SF268 cells at 10 uM after 48 hrs by coulter counter method; details: SF-268, 48 h, read-out: GI; in short: as §1
SF-539 = assay: Growth inhibition of human SF539 cells at 10 uM after 48 hrs by coulter counter method; details: SF-539, 48 h, read-out: GI; in short: as §1
SNB-75 = assay: Growth inhibition of human SNB75 cells at 10 uM after 48 hrs by coulter counter method; details: SNB-75, 48 h, read-out: GI; in short: as §1
U-251 = assay: Growth inhibition of human U251 cells at 10 uM after 48 hrs by coulter counter method; details: U-251, 48 h, read-out: GI; in short: as §1
M14 = assay: Growth inhibition of human M14 cells at 10 uM after 48 hrs by coulter counter method; details: M14, 48 h, read-out: GI; in short: as §1
SK-MEL-2 = assay: Growth inhibition of human SK-MEL-2 cells at 10 uM after 48 hrs by coulter counter method; details: SK-MEL-2, 48 h, read-out: GI; in short: as §1
SK-MEL-28 = assay: Growth inhibition of human SK-MEL-28 cells at 10 uM after 48 hrs by coulter counter method; details: SK-MEL-28, 48 h, read-out: GI; in short: as §1
UACC-62 = assay: Growth inhibition of human UACC62 cells at 10 uM after 48 hrs by coulter counter method; details: UACC-62, 48 h, read-out: GI; in short: as §1
IGROV-1 = assay: Growth inhibition of human IGROV1 cells at 10 uM after 48 hrs by coulter counter method; details: IGROV-1, 48 h, read-out: GI; in short: as §1
OVCAR-4 = assay: Growth inhibition of human OVCAR4 cells at 10 uM after 48 hrs by coulter counter method; details: OVCAR-4, 48 h, read-out: GI; in short: as §1
SK-OV-3 = assay: Growth inhibition of human SKOV3 cells at 10 uM after 48 hrs by coulter counter method; details: SK-OV-3, 48 h, read-out: GI; in short: as §1
786-0 = assay: Growth inhibition of human 786-0 cells at 10 uM after 48 hrs by coulter counter method; details: 786-0, 48 h, read-out: GI; in short: as §1
CAKI-1 = assay: Growth inhibition of human Caki1 cells at 10 uM after 48 hrs by coulter counter method; details: CAKI-1, 48 h, read-out: GI; in short: as §1
SN12C = assay: Growth inhibition of human SN12C cells at 10 uM after 48 hrs by coulter counter method; details: read-out: GI; in short: as §1
UO-31 = assay: Growth inhibition of human UO31 cells at 10 uM after 48 hrs by coulter counter method; details: UO-31, 48 h, read-out: GI; in short: as §1
MCF7 = assay: Growth inhibition of human MCF7 cells at 10 uM after 48 hrs by coulter counter method; details: MCF7, 48 h, read-out: GI; in short: as §1
MDA-MB-231 = assay: Growth inhibition of human MDA-MB-231 cells at 10 uM after 48 hrs by coulter counter method; details: MDA-MB-231, 48 h, read-out: GI; in short: as §1
[1] = Growth inhibition of human Hs 578T cells at 10 uM after 48 hrs by coulter counter method; details: read-out: GI; in short: as §1
T47D = assay: Growth inhibition of human T47D cells at 10 uM after 48 hrs by coulter counter method; details: read-out: GI; in short: as §1
MDA-MB-468 = assay: Growth inhibition of human MDA-MB-468 cells at 10 uM after 48 hrs by coulter counter method; details: MDA-MB-468, 48 h, read-out: GI; in short: as §1
PC-3 = assay: Growth inhibition of human PC3 cells at 10 uM after 48 hrs by coulter counter method; details: PC-3, 48 h, read-out: GI; in short: as §1

SMILES | inhibition of growth at 10 µM (CCRF-CEM) [%] | inhibition of growth at 10 µM (HL-60(TB)) [%] | inhibition of growth at 10 µM (K562) [%] | inhibition of growth at 10 µM (MOLT-4) [%] | inhibition of growth at 10 µM (SR) [%] | inhibition of growth at 10 µM (NCI-H226) [%] | inhibition of growth at 10 µM (NCI-H23) [%] | inhibition of growth at 10 µM (NCI-H522) [%] | inhibition of growth at 10 µM (COLO 205) [%] | inhibition of growth at 10 µM (HCT-116) [%] | inhibition of growth at 10 µM (KM12) [%] | inhibition of growth at 10 µM (SF-268) [%] | inhibition of growth at 10 µM (SF-539) [%] | inhibition of growth at 10 µM (SNB-75) [%] | inhibition of growth at 10 µM (U-251) [%] | inhibition of growth at 10 µM (M14) [%] | inhibition of growth at 10 µM (SK-MEL-2) [%] | inhibition of growth at 10 µM (IGROV-1) [%] | inhibition of growth at 10 µM (UO-31) [%] | inhibition of growth at 10 µM (T47D) [%] | further results
O=C(CSc1nc2ccccc2c(=O)n1-c1ccc(Cl)cc1)c1ccc(Cl)cc1 | 30 | 30 | 30 | 30 | 30 | 30 | 30 | 52.6 | 30 | 30 | 30 | 30 | 30 | 30 | 30 | 30 | 30 | 43.7 | 30 | 30 | inhibition of growth at 10 µM (A549): 30%; inhibition of growth at 10 µM (HOP-92): 30%; inhibition of growth at 10 µM (SK-MEL-28): 30%; inhibition of growth at 10 µM (UACC-62): 30%; inhibition of growth at 10 µM (OVCAR-4): 30%; inhibition of growth at 10 µM (SK-OV-3): 30%; inhibition of growth at 10 µM (786-0): 30%; inhibition of growth at 10 µM (CAKI-1): 30%; inhibition of growth at 10 µM (SN12C): 30%; inhibition of growth at 10 µM (MCF7): 30%; inhibition of growth at 10 µM (MDA-MB-231): 30%; inhibition of growth at 10 µM [1]: 30%; inhibition of growth at 10 µM (MDA-MB-468): 30%
COc1ccc(-n2c(SCC(=O)c3ccc(Cl)cc3)nc3ccccc3c2=O)cc1 | 30 | 33.3 |  | 30 | 30 | 75.6 | 41.1 | 23 | 53.1 | 54.6 | 41.8 | 49 | 68.6 | 47.4 | 31.6 | 30 | 30 | 45.7 | 30 | 30 | inhibition of growth at 10 µM (SK-MEL-28): 30%; inhibition of growth at 10 µM (UACC-62): 76.7%; inhibition of growth at 10 µM (OVCAR-4): 32.1%; inhibition of growth at 10 µM (SK-OV-3): 31.9%; inhibition of growth at 10 µM (786-0): 31.1%; inhibition of growth at 10 µM (SN12C): 32.5%; inhibition of growth at 10 µM (PC-3): 55.3%; inhibition of growth at 10 µM (MCF7): 34.3%; inhibition of growth at 10 µM (MDA-MB-231): 33.3%; inhibition of growth at 10 µM [1]: 80.6%; inhibition of growth at 10 µM (MDA-MB-468): 41.4%
CCn1c(SCC(=O)c2ccc(OC)cc2)nc2ccccc2c1=O | 30 | 30 |  | 30 | 30 | 30 | 30 | < 30 | 30 | 30 | 30 | 30 | 30 | 30 | 30 | 30 | 30 | 30 | 31.6 | 30 | inhibition of growth at 10 µM (A549): 30%; inhibition of growth at 10 µM (HOP-92): 30%; inhibition of growth at 10 µM (SK-MEL-28): 30%; inhibition of growth at 10 µM (UACC-62): 30%; inhibition of growth at 10 µM (OVCAR-4): 30%; inhibition of growth at 10 µM (SK-OV-3): 30%; inhibition of growth at 10 µM (786-0): 30%; inhibition of growth at 10 µM (CAKI-1): 30%; inhibition of growth at 10 µM (SN12C): 30%; inhibition of growth at 10 µM (PC-3): 30%; inhibition of growth at 10 µM (MCF7): 30%; inhibition of growth at 10 µM (MDA-MB-231): 30%; inhibition of growth at 10 µM [1]: 30%; inhibition of growth at 10 µM (MDA-MB-468): 30%
CN(C)c1ccc(-c2nnc(Nc3nc4ccccc4c(=O)n3-c3ccccc3)s2)cc1 |  |  | 52 | 34.6 |  |  |  |  |  |  |  |  |  |  |  |  |  |  |  |  | 
O=c1nc(Nc2nc3ccccc3c(=O)n2-c2ccc(Cl)cc2)cc(O)[nH]1 |  |  | 52 | 34.6 |  |  |  |  |  |  |  |  |  |  |  |  |  |  |  |  | 
O=c1nc(Nc2nc3ccccc3c(=O)n2-c2ccccc2)cc(O)[nH]1 |  |  |  |  |  |  |  |  |  |  |  |  |  |  |  |  |  | 72.3 |  |  | 
O=C1Nc2ccc(CNc3ccccn3)cc2C(c2ccc(Cl)cc2)N1 (stereo not given) |  |  |  |  |  |  |  |  |  |  |  |  |  |  |  |  |  |  | 40.5 | 43.9 | 
COc1ccc(C2NC(=O)Nc3ccc(S(=O)(=O)Nc4ccccn4)cc32)cc1 (stereo not given) |  |  |  |  |  |  |  |  |  |  |  |  |  |  |  |  |  |  | 40.5 | 43.9 | 

From ChEMBL document CHEMBL1629431, “Synthesis and antitumor activity of some 2, 3-disubstituted quinazolin-4(3H)-ones and 4, 6- disubstituted- 1, 2, 3, 4-tetrahydroquinazolin-2H-ones” (2010)
